Assay results as given in ChEMBL document CHEMBL5696442, “Discovery of type II inhibitors of TGFβ-activated kinase 1 (TAK1) and mitogen-activated protein kinase kinase kinase kinase 2 (MAP4K2)” (J Med Chem, 2015).

How the values were obtained:
[1] = target: T1, Dual specificity mitogen-activated protein kinase kinase 5 (Homo sapiens) (UniProt Q13163); assay: Inhibition of MAP2K5 Lys2 labeling site in human A-375 cells at 5 uM by KiNativ Profiling analysis relative to control; type: cell-based
T1 sequence (whole entry): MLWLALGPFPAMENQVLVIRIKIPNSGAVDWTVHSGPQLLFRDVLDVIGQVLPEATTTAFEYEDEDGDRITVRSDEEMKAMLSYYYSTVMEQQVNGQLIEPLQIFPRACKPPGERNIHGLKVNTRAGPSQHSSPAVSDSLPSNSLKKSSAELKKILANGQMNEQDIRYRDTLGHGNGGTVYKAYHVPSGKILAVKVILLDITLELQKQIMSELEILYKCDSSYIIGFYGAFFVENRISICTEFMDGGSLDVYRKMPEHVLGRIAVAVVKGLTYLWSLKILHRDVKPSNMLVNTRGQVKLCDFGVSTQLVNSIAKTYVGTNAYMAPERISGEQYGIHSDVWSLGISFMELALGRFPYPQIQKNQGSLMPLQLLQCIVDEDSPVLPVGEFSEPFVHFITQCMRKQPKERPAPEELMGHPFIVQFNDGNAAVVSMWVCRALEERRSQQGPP

[2] = target: Ribosomal protein S6 kinase alpha-1 (Homo sapiens) (UniProt Q15418); assay: Inhibition of RSK1 domain1 Lys1 labeling site in human A-375 cells at 0.5 uM by KiNativ Profiling analysis relative to control; type: cell-based
[3] = target: Serine/threonine-protein kinase Nek7 (Homo sapiens) (UniProt Q8TDX7); assay: Inhibition of NEK7 K1 labeling site in human Huh-7 cells at 10 uM by KiNativ Profiling analysis relative to control; type: cell-based
Serine/threonine-protein kinase Nek7 (Homo sapiens), sequence (Q8TDX7 whole entry, looked up): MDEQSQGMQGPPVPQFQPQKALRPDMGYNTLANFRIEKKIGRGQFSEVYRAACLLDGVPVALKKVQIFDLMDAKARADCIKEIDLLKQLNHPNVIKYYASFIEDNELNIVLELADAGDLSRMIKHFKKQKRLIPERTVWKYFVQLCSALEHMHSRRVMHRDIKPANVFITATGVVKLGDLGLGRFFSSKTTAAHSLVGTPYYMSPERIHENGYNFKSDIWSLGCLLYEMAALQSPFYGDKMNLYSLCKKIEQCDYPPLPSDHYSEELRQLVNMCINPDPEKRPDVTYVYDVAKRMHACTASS

[4] = target: T2, Phosphatidylinositol 5-phosphate 4-kinase type-2 gamma (Homo sapiens) (UniProt Q8TBX8); assay: Inhibition of PIP5K2C ATP labeling site harbouring VKELPTLKDMDFLNK in human Huh-7 cells at 1 uM by KiNativ Profiling analysis relative to control; type: cell-based
T2 sequence (whole entry): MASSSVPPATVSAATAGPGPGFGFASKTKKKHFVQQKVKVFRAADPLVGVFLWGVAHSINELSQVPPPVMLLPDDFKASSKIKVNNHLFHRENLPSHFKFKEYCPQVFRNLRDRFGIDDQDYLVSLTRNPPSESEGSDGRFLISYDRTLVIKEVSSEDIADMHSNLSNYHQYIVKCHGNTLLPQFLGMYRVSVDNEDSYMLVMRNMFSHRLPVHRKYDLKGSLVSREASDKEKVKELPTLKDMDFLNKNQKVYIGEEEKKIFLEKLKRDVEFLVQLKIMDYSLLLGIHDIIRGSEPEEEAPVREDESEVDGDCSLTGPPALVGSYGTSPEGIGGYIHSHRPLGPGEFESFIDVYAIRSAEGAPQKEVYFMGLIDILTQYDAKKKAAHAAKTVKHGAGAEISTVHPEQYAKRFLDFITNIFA

[5] = target: Tyrosine-protein kinase Fes/Fps (Homo sapiens, UniProt P07332); assay: Inhibition of FES K1 labeling site in human Huh-7 cells at 10 uM by KiNativ Profiling analysis relative to control; type: cell-based
Tyrosine-protein kinase Fes/Fps, sequence (P07332 whole entry): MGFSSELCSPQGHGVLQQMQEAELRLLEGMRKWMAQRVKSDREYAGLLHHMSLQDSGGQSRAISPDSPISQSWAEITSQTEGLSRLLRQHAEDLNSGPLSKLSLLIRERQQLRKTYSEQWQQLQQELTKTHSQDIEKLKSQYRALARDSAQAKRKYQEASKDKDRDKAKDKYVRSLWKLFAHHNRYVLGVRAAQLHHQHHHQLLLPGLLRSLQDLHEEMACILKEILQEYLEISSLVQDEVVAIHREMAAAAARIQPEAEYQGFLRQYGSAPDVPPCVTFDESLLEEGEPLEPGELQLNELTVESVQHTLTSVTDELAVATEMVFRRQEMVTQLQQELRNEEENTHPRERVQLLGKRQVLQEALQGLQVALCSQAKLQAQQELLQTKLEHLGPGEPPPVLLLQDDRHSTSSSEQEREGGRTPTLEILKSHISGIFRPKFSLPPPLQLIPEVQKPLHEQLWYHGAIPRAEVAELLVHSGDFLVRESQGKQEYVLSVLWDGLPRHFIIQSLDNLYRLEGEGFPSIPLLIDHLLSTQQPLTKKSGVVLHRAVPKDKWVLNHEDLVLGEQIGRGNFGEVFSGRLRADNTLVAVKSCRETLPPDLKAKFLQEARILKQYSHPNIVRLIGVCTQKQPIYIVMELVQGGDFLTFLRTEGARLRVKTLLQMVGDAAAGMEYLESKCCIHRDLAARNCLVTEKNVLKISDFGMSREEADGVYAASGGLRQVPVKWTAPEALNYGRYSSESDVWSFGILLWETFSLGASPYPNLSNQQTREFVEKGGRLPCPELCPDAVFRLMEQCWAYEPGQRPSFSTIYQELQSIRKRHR

[6] = target: Tyrosine-protein kinase CSK (Homo sapiens, UniProt P41240); assay: Inhibition of CSK ACT labeling site harbouring VSDFGLTKEASSTQDTGK in human A-375 cells at 0.5 uM by KiNativ Profiling analysis relative to control; type: cell-based
Tyrosine-protein kinase CSK, sequence (P41240 2-450 limits assumed): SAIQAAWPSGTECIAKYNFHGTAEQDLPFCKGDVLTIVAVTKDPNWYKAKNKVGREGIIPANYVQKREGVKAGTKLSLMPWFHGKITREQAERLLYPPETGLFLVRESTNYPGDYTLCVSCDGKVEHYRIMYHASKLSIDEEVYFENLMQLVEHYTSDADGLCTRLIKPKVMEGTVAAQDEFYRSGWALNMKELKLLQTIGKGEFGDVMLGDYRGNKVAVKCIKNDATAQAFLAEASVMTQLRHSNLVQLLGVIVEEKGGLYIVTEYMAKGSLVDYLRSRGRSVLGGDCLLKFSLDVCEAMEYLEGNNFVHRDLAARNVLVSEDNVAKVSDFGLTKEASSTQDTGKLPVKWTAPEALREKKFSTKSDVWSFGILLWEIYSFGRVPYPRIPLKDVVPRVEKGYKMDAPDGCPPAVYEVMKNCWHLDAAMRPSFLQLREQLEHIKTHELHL

[7] = target: Ephrin type-A receptor 1 (Homo sapiens) (UniProt P21709); assay: Inhibition of EPHA1 (unknown origin) at 1 uM by Ambit Kinomescan binding assay relative to control; values are per cent of control
[8] = target: AP2-associated protein kinase 1 (Homo sapiens) (UniProt Q2M2I8); assay: Inhibition of AAK1 (unknown origin) at 1 uM by Ambit Kinomescan binding assay relative to control
AP2-associated protein kinase 1 (Homo sapiens), sequence (Q2M2I8 whole entry, looked up): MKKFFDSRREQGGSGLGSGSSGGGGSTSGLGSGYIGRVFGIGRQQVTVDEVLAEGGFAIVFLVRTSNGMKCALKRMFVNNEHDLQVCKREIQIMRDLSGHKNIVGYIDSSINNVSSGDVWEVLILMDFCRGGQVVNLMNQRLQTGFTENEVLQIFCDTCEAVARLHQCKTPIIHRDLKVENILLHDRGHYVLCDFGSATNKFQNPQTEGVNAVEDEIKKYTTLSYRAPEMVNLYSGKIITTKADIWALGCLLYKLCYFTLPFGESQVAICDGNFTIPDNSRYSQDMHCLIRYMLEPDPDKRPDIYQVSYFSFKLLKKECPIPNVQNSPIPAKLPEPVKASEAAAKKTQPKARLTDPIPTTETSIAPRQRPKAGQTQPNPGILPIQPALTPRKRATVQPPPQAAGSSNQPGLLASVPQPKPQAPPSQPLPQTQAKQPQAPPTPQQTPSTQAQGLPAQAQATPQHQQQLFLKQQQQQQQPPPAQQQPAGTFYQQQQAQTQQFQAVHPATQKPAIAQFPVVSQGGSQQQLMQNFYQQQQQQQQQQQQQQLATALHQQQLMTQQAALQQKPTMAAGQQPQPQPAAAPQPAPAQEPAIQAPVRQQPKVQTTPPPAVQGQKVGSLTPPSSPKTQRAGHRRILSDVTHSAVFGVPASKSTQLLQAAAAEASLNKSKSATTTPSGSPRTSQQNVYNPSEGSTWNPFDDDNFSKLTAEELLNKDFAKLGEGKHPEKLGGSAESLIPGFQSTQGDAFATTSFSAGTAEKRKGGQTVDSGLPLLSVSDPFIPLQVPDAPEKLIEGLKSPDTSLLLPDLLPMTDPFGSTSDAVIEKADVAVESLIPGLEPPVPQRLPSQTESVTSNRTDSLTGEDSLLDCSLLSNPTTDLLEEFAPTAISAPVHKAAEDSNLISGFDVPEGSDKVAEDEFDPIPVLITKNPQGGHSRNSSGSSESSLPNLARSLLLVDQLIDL

[9] = target: Myosin-IIIa (Homo sapiens) (UniProt Q8NEV4); assay: Inhibition of MYO3A (unknown origin) at 1 uM by Ambit Kinomescan binding assay relative to control
Outline: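 In vitro ATP-site competition binding assay against a panel of over 420 kinases (KinomeScan), with compound tested at 10 or 1 μM.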

[10] = target: T3, Phosphorylase b kinase gamma catalytic chain, liver/testis isoform (Homo sapiens) (UniProt P15735); assay: Inhibition of PHKG2 (unknown origin) at 1 uM by Ambit Kinomescan binding assay relative to control; values are per cent of control
T3 sequence (whole entry): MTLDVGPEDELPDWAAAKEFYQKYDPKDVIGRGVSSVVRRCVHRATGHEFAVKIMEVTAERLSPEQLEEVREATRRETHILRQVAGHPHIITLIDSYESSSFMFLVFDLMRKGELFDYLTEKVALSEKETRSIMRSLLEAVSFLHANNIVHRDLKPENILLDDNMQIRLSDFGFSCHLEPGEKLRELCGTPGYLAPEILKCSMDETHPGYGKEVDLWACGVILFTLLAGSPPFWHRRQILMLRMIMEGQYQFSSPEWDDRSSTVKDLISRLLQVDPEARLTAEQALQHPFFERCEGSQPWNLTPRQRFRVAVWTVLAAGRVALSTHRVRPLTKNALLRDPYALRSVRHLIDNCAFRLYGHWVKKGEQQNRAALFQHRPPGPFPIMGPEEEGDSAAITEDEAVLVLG

[11] = target: Serine/threonine-protein kinase MRCK alpha (Homo sapiens) (UniProt Q5VT25); assay: Inhibition of MRCKA (unknown origin) at 1 uM by Ambit Kinomescan binding assay relative to control
Serine/threonine-protein kinase MRCK alpha (Homo sapiens), sequence (Q5VT25 whole entry): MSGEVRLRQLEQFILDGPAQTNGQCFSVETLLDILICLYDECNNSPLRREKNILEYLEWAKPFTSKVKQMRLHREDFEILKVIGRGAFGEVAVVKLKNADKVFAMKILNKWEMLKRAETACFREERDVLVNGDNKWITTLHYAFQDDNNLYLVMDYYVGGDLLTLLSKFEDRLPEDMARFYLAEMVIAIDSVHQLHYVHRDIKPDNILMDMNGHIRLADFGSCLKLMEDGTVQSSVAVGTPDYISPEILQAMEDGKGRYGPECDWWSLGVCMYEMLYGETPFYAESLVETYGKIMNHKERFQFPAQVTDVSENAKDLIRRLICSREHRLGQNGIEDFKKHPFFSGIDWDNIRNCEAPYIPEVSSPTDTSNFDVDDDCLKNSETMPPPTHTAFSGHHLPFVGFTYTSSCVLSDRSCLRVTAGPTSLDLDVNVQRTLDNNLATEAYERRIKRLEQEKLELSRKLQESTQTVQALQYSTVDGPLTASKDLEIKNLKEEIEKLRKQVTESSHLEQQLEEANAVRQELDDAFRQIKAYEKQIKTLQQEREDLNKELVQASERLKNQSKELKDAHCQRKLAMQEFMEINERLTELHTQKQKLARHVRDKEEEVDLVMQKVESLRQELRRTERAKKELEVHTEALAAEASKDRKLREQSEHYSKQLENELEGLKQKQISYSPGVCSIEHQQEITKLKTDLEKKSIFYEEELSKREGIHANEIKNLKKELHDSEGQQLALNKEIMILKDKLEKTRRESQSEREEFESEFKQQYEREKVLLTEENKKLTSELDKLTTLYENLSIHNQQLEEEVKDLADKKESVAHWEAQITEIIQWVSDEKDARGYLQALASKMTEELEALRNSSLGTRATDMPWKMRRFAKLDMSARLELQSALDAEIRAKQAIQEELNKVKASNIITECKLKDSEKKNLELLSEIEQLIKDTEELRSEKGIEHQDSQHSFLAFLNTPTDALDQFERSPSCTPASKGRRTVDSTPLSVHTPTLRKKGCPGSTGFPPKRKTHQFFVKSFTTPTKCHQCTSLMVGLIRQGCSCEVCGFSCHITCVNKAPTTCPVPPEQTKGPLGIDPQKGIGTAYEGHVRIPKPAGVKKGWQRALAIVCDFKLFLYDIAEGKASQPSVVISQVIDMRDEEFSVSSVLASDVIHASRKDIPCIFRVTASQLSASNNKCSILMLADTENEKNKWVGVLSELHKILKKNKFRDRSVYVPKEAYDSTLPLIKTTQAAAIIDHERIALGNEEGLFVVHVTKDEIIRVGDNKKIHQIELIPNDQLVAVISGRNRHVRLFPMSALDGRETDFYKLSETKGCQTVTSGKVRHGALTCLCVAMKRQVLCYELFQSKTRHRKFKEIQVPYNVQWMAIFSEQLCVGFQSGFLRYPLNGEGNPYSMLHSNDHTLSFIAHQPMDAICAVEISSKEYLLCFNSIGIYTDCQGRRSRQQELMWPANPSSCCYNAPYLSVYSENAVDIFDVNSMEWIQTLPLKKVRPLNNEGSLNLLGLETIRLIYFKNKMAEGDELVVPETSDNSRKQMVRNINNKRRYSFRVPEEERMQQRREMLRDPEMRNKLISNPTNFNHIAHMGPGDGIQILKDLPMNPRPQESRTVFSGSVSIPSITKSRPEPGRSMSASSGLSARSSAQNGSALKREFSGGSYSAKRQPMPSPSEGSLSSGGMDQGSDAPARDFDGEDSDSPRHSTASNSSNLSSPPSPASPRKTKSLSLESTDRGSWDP

[12] = target: Serine/threonine-protein kinase MARK2 (Homo sapiens) (UniProt Q7KZI7); assay: Inhibition of MARK2 (unknown origin) at 1 uM by Ambit Kinomescan binding assay relative to control
Serine/threonine-protein kinase MARK2 (Homo sapiens), sequence (Q7KZI7 whole entry): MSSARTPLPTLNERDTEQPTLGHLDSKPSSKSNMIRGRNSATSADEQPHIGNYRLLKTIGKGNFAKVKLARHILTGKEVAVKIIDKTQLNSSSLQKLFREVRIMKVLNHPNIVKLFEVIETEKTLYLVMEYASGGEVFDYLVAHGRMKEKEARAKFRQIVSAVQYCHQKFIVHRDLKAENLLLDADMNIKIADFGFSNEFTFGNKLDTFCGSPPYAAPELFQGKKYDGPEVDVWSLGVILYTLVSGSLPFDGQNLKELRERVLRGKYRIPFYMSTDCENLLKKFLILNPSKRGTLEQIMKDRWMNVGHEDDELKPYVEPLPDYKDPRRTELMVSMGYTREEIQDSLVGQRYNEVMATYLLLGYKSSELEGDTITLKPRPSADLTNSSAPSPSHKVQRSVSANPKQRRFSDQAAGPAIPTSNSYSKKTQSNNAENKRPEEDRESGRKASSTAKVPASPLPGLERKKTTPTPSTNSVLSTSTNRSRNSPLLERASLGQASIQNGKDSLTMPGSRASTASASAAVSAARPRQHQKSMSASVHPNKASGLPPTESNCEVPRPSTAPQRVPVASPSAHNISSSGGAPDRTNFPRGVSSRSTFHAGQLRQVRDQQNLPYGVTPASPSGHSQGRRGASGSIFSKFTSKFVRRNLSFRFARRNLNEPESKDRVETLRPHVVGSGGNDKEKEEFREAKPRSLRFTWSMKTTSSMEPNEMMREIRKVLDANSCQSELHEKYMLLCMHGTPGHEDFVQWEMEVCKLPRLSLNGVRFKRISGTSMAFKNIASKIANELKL

| SMILES | inhibition [1] | inhibition [2] | inhibition [3] | inhibition [4] | inhibition [5] | inhibition [6] | residual activity [7] | inhibition [8] | inhibition [9] | residual activity [10] | inhibition [11] | inhibition [12] |
| --- | --- | --- | --- | --- | --- | --- | --- | --- | --- | --- | --- | --- |
| CCN1CCN(Cc2ccc(NC(=O)c3ccc(C)c(Oc4ccnc5[nH]ccc45)c3)cc2C(F)(F)F)CC1 | -7.1% | -0.7% | -8.8% | 2.9% | 72.6% | 49.8% |  |  |  |  |  |  |
| CCN1CCN(Cc2ccc(NC(=O)c3ccc(C)c(/C=C/c4cnc5[nH]ccc5c4OC)c3)cc2C(F)(F)F)CC1 |  |  |  |  |  |  | 16% | 67% | 84% | 100% | 79% | 59% |
